Values after ≈ are worked out from the molar mass of the structure shown. Active and inactive are the calls of the source. The calls are words filed in the database; no cut-off is given here.
Experiments:
[1] = system: Staphylococcus aureus; test: Antibacterial activity against methicillin-sensitive Staphylococcus aureus after 18 to 20 hrs by microbroth dilution method; type: functional
[2] = system: Enterococcus faecalis; test: Antibacterial activity against Enterococcus faecalis after 18 to 20 hrs by microbroth dilution method; type: functional
[3] = system: Escherichia coli; test: Antibacterial activity against Escherichia coli after 18 to 20 hrs by microbroth dilution method; type: functional
[4] = system: Staphylococcus aureus; test: Antibacterial activity against methicillin-resistant Staphylococcus aureus after 18 to 20 hrs by microbroth dilution method; type: functional
[5] = system: Staphylococcus aureus; test: Induction of intracellular thiol depletion in Staphylococcus aureus after 60 mins by monobromobimane-based fluorescence assay relative to control
[6] = system: Staphylococcus aureus; test: Antibacterial activity against patient-derived methicillin-resistant Staphylococcus aureus 7419 after 18 to 20 hrs by microbroth dilution method; type: functional
Outline: (§1)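 Patient-derived MRSA clinical isolates from the Department of Microbiology, Nizam's Institute of Medical Sciences, Hyderabad. MIC determined by broth dilution.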

[7] = system: Staphylococcus aureus; test: Antibacterial activity against patient-derived methicillin-resistant Staphylococcus aureus B19506 after 18 to 20 hrs by microbroth dilution method; type: functional; outline: as §1
[8] = system: Staphylococcus aureus; test: Antibacterial activity against patient-derived methicillin-resistant Staphylococcus aureus 7425 after 18 to 20 hrs by microbroth dilution method; type: functional; outline: as §1
[9] = system: Staphylococcus aureus; test: Antibacterial activity against patient-derived methicillin-resistant Staphylococcus aureus 7386 after 18 to 20 hrs by microbroth dilution method; type: functional; outline: as §1
[10] = system: Staphylococcus aureus; test: Antibacterial activity against patient-derived methicillin-resistant Staphylococcus aureus K1 after 18 to 20 hrs by microbroth dilution method; type: functional; outline: as §1
[11] = system: Staphylococcus aureus; test: Induction of intracellular thiol depletion in Staphylococcus aureus after 60 mins by monobromobimane-based fluorescence assay relative to control; type: functional, organism-based
[12] = system: Staphylococcus aureus; test: Induction of intracellular oxidative species generation in methicillin-sensitive Staphylococcus aureus 29213 at 0.5 to 8 ug/ml after 1 hr by DCFH2-DA dye-based fluorescence assay; type: functional, organism-based
Outline: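 Intracellular oxidative species in S. aureus are read as fluorescence of 2,7-dichlorodihydrofluorescein-diacetate (DCFH2-DA) after exposure to compound.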

[13] = Cytotoxicity against human A549 cells after 72 hrs by MTT assay; type: cell-based
[14] = Selectivity index, ratio of GI50 for human A549 cells to MIC for Staphylococcus aureus
Outline: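 Selectivity index calculated as GI50 in A549 lung carcinoma cells divided by MIC.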

Compound | MIC [1] [µg/mL] | MIC [2] [µg/mL] | MIC [3] [µg/mL] | MIC [4] [µg/mL] | other results
CN(Cc1ccccc1)S(=O)(=O)c1ccc([N+](=O)[O-])cc1[N+](=O)[O-] | 8 (≈ 22.8 µM) |  |  |  | 
C#CCN(CC)S(=O)(=O)c1ccc([N+](=O)[O-])cc1[N+](=O)[O-] | 16 (≈ 51.1 µM) | > 32 | > 32 | 16 (≈ 51.1 µM) | Activity [5]: inactive
COc1ccccc1NS(=O)(=O)c1ccc([N+](=O)[O-])cc1[N+](=O)[O-] | 8 (≈ 22.6 µM) | 16 (≈ 45.3 µM) | > 32 | 8 (≈ 22.6 µM) | 
COc1ccccc1N(C)S(=O)(=O)c1ccc([N+](=O)[O-])cc1[N+](=O)[O-] | 16 (≈ 43.6 µM) | 16 (≈ 43.6 µM) | > 32 | 16 (≈ 43.6 µM) | 
COc1ccc(CN(CCCN(Cc2ccccc2)S(=O)(=O)c2ccc([N+](=O)[O-])cc2[N+](=O)[O-])S(=O)(=O)c2ccc([N+](=O)[O-])cc2[N+](=O)[O-])cc1 | > 32 | > 32 | > 32 |  | 
C#CCN(Cc1ccccc1)S(=O)(=O)c1ccc([N+](=O)[O-])cc1[N+](=O)[O-] | 4 (≈ 10.7 µM) | 16 (≈ 42.6 µM) | > 32 | 4 (≈ 10.7 µM) | 
NC[C@H]1O[C@H](O[C@H]2[C@H](O)[C@@H](O[C@H]3O[C@H](CO)[C@@H](O)[C@H](N)[C@H]3O)[C@H](N)C[C@@H]2N)[C@H](N)C[C@@H]1O [TOBRAMYCIN] |  |  |  | > 32 | MIC [6]: > 32 µg/mL; MIC [7]: > 32 µg/mL; MIC [8]: 1 µg/mL (≈ 2.14 µM); MIC [9]: > 32 µg/mL; MIC [10]: 8 µg/mL (≈ 17.1 µM)
C#CCN(Cc1cccc(OC)c1)S(=O)(=O)c1ccc([N+](=O)[O-])cc1[N+](=O)[O-] | 16 (≈ 39.5 µM) |  |  |  | 
O=C(O)c1cn(C2CC2)c2cc(N3CCNCC3)c(F)cc2c1=O [CIPROFLOXACIN] |  |  | ≤ 0.00075 | 0.25 (≈ 0.754 µM) | MIC [6]: > 4 µg/mL; MIC [7]: 32 µg/mL (≈ 96.6 µM); MIC [8]: > 4 µg/mL; MIC [9]: > 4 µg/mL; MIC [10]: 0.5 µg/mL (≈ 1.51 µM)
COc1ccc(CN(CCCN(Cc2ccccc2)S(=O)(=O)c2ccc([N+](=O)[O-])cc2[N+](=O)[O-])S(=O)(=O)c2ccc([N+](=O)[O-])cc2[N+](=O)[O-])c(OC)c1 | > 16 | > 32 | > 32 | > 32 | Activity [5]: inactive
COc1cccc(N(CCCN(Cc2ccccc2)S(=O)(=O)c2ccc([N+](=O)[O-])cc2[N+](=O)[O-])S(=O)(=O)c2ccc([N+](=O)[O-])cc2[N+](=O)[O-])c1 | > 32 |  |  |  | 
COc1ccc(CNS(=O)(=O)c2ccc([N+](=O)[O-])cc2[N+](=O)[O-])cc1 | > 16 |  |  |  | 
O=[N+]([O-])c1ccc(S(=O)(=O)N(CCCN(c2ccccc2F)S(=O)(=O)c2ccc([N+](=O)[O-])cc2[N+](=O)[O-])Cc2ccccc2)c([N+](=O)[O-])c1 | > 32 |  |  |  | 
O=[N+]([O-])c1ccc(S(=O)(=O)N(CCCN(Cc2ccccc2)S(=O)(=O)c2ccc([N+](=O)[O-])cc2[N+](=O)[O-])Cc2ccccc2)c([N+](=O)[O-])c1 | > 16 |  |  |  | 
COc1cccc(NS(=O)(=O)c2ccc([N+](=O)[O-])cc2[N+](=O)[O-])c1 | 16 (≈ 45.3 µM) | > 32 | > 32 | 32 (≈ 90.6 µM) | 
O=[N+]([O-])c1ccc(S(=O)(=O)N(CCCN(c2ccccc2)S(=O)(=O)c2ccc([N+](=O)[O-])cc2[N+](=O)[O-])Cc2ccccc2)c([N+](=O)[O-])c1 | > 16 |  |  |  | 
O=[N+]([O-])c1ccc(S(=O)(=O)NCc2ccccc2)c([N+](=O)[O-])c1 | > 16 |  |  |  | 
C#CCN(c1ccccc1OC)S(=O)(=O)c1ccc([N+](=O)[O-])cc1[N+](=O)[O-] | 4 (≈ 10.2 µM) | 8 (≈ 20.4 µM) | > 32 | 8 (≈ 20.4 µM) | 
COc1ccc(NS(=O)(=O)c2ccc([N+](=O)[O-])cc2[N+](=O)[O-])cc1 | > 16 |  |  |  | 
O=[N+]([O-])c1ccc(S(=O)(=O)Nc2ccccc2)c([N+](=O)[O-])c1 | 8 (≈ 24.7 µM) |  |  |  | 

Compound | MIC [1] [µg/mL] | MIC [2] [µg/mL] | MIC [3] [µg/mL] | MIC [4] [µg/mL] | other results
C=CCN(c1cccc(OC)c1)S(=O)(=O)c1ccc([N+](=O)[O-])cc1[N+](=O)[O-] | 8 (≈ 20.3 µM) | 16 (≈ 40.7 µM) | > 32 | 8 (≈ 20.3 µM) | 
CCCCN(c1ccccc1OC)S(=O)(=O)c1ccc([N+](=O)[O-])cc1[N+](=O)[O-] | > 32 | > 32 | > 32 |  | 
CC(=O)NC[C@H]1CN(c2ccc(N3CCOCC3)c(F)c2)C(=O)O1 [LINEZOLID] |  |  |  | 1 (≈ 2.96 µM) | 
COc1ccccc1N(Cc1ccccc1)S(=O)(=O)c1ccc([N+](=O)[O-])cc1[N+](=O)[O-] | > 32 | > 32 | > 32 |  | 
COc1ccccc1CN(CCCN(Cc1ccccc1)S(=O)(=O)c1ccc([N+](=O)[O-])cc1[N+](=O)[O-])S(=O)(=O)c1ccc([N+](=O)[O-])cc1[N+](=O)[O-] | > 32 | > 32 | > 32 |  | 
C#CCN(c1cccc(OC)c1)S(=O)(=O)c1ccc([N+](=O)[O-])cc1[N+](=O)[O-] | 4 (≈ 10.2 µM) | 8 (≈ 20.4 µM) | > 32 | 4 (≈ 10.2 µM) | Activity [11]: Dose-dependent effect; Activity [12]: Active; GI50 at 72 h [13]: 27 µM; Selectivity Index [14]: 5.2; MIC [6]: 4 µg/mL (≈ 10.2 µM); MIC [7]: 2 µg/mL (≈ 5.11 µM); MIC [8]: 2 µg/mL (≈ 5.11 µM); MIC [9]: 2 µg/mL (≈ 5.11 µM); MIC [10]: 4 µg/mL (≈ 10.2 µM)
CCN(c1ccccc1OC)S(=O)(=O)c1ccc([N+](=O)[O-])cc1[N+](=O)[O-] | 8 (≈ 21 µM) | > 32 | > 32 | 8 (≈ 21 µM) | 
CCN1C(=O)C=CC1=O |  |  |  |  | Activity [5]: Active
COc1ccccc1N(CCCN(Cc1ccccc1)S(=O)(=O)c1ccc([N+](=O)[O-])cc1[N+](=O)[O-])S(=O)(=O)c1ccc([N+](=O)[O-])cc1[N+](=O)[O-] | > 32 |  |  |  | 
C=CCN(c1ccccc1OC)S(=O)(=O)c1ccc([N+](=O)[O-])cc1[N+](=O)[O-] | 8 (≈ 20.3 µM) | > 32 | > 32 | 4 (≈ 10.2 µM) | 
CCCN(c1ccccc1OC)S(=O)(=O)c1ccc([N+](=O)[O-])cc1[N+](=O)[O-] | > 32 | > 32 | > 32 |  | 
COc1cccc(N(C)S(=O)(=O)c2ccc([N+](=O)[O-])cc2[N+](=O)[O-])c1 | 8 (≈ 21.8 µM) | 8 (≈ 21.8 µM) | > 32 | 4 (≈ 10.9 µM) | 
O=[N+]([O-])c1ccc(S(=O)(=O)N(CCCO)Cc2ccccc2)c([N+](=O)[O-])c1 | 16 (≈ 40.5 µM) | 32 (≈ 80.9 µM) | > 32 | 8 (≈ 20.2 µM) | 
N#Cc1ccc(NS(=O)(=O)c2ccc([N+](=O)[O-])cc2[N+](=O)[O-])cc1 | > 16 |  |  |  | 
O=[N+]([O-])c1ccc(S(=O)(=O)Nc2ccc(F)cc2)c([N+](=O)[O-])c1 | 16 (≈ 46.9 µM) |  |  |  | 
C#CCN(C)S(=O)(=O)c1ccc([N+](=O)[O-])cc1[N+](=O)[O-] | 8 (≈ 26.7 µM) | > 32 | > 32 | 8 (≈ 26.7 µM) | 
C[C@@H](O)[C@H]1C(=O)N2C(C(=O)O)=C(S[C@@H]3CN[C@H](C(=O)N(C)C)C3)[C@H](C)[C@H]12 [MEROPENEM] |  |  |  | 16 (≈ 41.7 µM) | MIC [6]: 16 µg/mL (≈ 41.7 µM); MIC [7]: 1 µg/mL (≈ 2.61 µM); MIC [8]: 4 µg/mL (≈ 10.4 µM); MIC [9]: > 32 µg/mL; MIC [10]: 0.5 µg/mL (≈ 1.3 µM)
COc1ccc(N(CCCN(Cc2ccccc2)S(=O)(=O)c2ccc([N+](=O)[O-])cc2[N+](=O)[O-])S(=O)(=O)c2ccc([N+](=O)[O-])cc2[N+](=O)[O-])cc1 | > 32 |  |  |  | 
CCN(c1cccc(OC)c1)S(=O)(=O)c1ccc([N+](=O)[O-])cc1[N+](=O)[O-] | 8 (≈ 21 µM) | 8 (≈ 21 µM) | > 32 | 8 (≈ 21 µM) | 
C#CCN(Cc1ccc(OC)cc1)S(=O)(=O)c1ccc([N+](=O)[O-])cc1[N+](=O)[O-] | 8 (≈ 19.7 µM) | 16 (≈ 39.5 µM) | > 32 | 8 (≈ 19.7 µM) | 
